Experimental data as given in ChEMBL document CHEMBL1139952, “Cytotoxic Mannich bases of 6-(3-aryl-2-propenoyl)-2(3H)-benzoxazolones” (Eur J Med Chem, 2007).
Activity calls are given as the source filed them. The rule behind the calls is not given here.

Legend:
Type in all cases: functional, cell-based
[1] = system: BV-173; assay: Cytotoxicity against human BV173 cells after 72 hrs by MTT assay; details: BV-173, 72 h
Outline: (§1)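 Suspension cultures (BV-173 pre-B-cell leukemia or K-562 chronic myeloid leukemia, from DSMZ) kept in log phase in RPMI-1640 with 10% FBS and 2 mM L-glutamine, 37 °C, humidified 5% CO2. Compounds dissolved in DMSO and diluted in RPMI-1640, final DMSO at most 0.5%. Exposure 72 h, MTT-dye reduction read-out. Six wells per concentration, experiments in triplicate, IC50 from concentration-response fits.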

[2] = system: K562; assay: Cytotoxicity against human K562 cells after 72 hrs by MTT assay; details: K562, 72 h; outline: as §1
[3] = system: BV-173; assay: Induction of apoptosis in BV173 cells assessed as DNA fragmentation at 2.5 uM after 24hrs; details: Homo sapiens
Outline: (§2)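 Apoptosis assay: exponentially growing BV-173 cells, 1 × 10⁶, exposed 24 h to compound or etoposide, with solvent-treated cells as controls. DNA was extracted from the cytosolic fraction and examined for fragmentation as laddering beside a DNA-laddering marker.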

[4] = system: BV-173; assay: Induction of apoptosis in BV173 cells assessed as DNA fragmentation at 0.25 uM after 24hrs; details: Homo sapiens, 2.5 uM, in the assay text read “2.5 uM” for “0.25 uM”; outline: as §2

`COc1ccc(/C=C/C(=O)c2ccc3c(c2)oc(=O)n3CN2CCOCC2)cc1` gave an IC50 [1] of 4.7 µM and an IC50 [2] of 22.7 µM.

`O=C(/C=C/c1ccccc1)c1ccc2c(c1)oc(=O)n2CN1CCCCC1` was tested, and the IC50 [1] was 8.2 µM and the IC50 [2] was 38.3 µM.

With `COc1ccc(/C=C/C(=O)c2ccc3c(c2)oc(=O)n3CN2CCN(c3ccccc3OC)CC2)cc1` the IC50 [1] was 5.4 µM, the Activity [3] was “Active” and the IC50 [2] was 12.4 µM.

Work on `COc1ccccc1N1CCN(Cn2c(=O)oc3cc(C(=O)/C=C/c4ccccc4)ccc32)CC1` yielded an IC50 [1] of 9.2 µM and an IC50 [2] of 30.1 µM.

`COc1ccc(/C=C/C(=O)c2ccc3c(c2)oc(=O)n3CN(C)C)cc1` was tested, and the IC50 [1] was 17.7 µM.

With `COc1cc([C@@H]2c3cc4c(cc3[C@@H](O[C@@H]3O[C@@H]5CO[C@@H](C)O[C@H]5[C@H](O)[C@H]3O)[C@H]3COC(=O)[C@H]23)OCO4)cc(OC)c1O` [ETOPOSIDE] the IC50 [1] was 0.9 µM, the IC50 [2] was 3.1 µM and the Activity [4] was “Active”.

`COc1ccc(/C=C/C(=O)c2ccc3[nH]c(=O)oc3c2)cc1` showed an IC50 [1] of 9.2 µM.

Work on `CN(C)Cn1c(=O)oc2cc(C(=O)/C=C/c3ccccc3)ccc21` yielded an IC50 [1] of 6.6 µM and an IC50 [2] of 27.2 µM.

`O=C(/C=C/c1ccccc1)c1ccc2c(c1)oc(=O)n2CN1CCSCC1` showed an IC50 [1] of 7.9 µM and an IC50 [2] of 42.2 µM.

`COc1ccc(/C=C/C(=O)c2ccc3c(c2)oc(=O)n3CN2CCN(Cc3ccccc3)CC2)cc1` was tested, and the IC50 [1] was 6.2 µM and the IC50 [2] was 24.2 µM.

For `COc1ccc(/C=C/C(=O)c2ccc3c(c2)oc(=O)n3CN2CCSCC2)cc1`, the IC50 [1] was 6.1 µM, the Activity [3] was “Active” and the IC50 [2] was 21.2 µM.

For `COc1ccc(/C=C/C(=O)c2ccc3c(c2)oc(=O)n3CN2CCCCC2)cc1`, the IC50 [1] was 15.3 µM.

In the case of `O=C(/C=C/c1ccccc1)c1ccc2c(c1)oc(=O)n2CN1CCOCC1`, the IC50 [1] is reported as 7.4 µM and the IC50 [2] is reported as 31.7 µM.

`O=C(/C=C/c1ccccc1)c1ccc2[nH]c(=O)oc2c1` gave an IC50 [1] of 18.4 µM.

With `O=C(/C=C/c1ccccc1)c1ccc2c(c1)oc(=O)n2CN1CCN(Cc2ccccc2)CC1` the IC50 [1] was 9.4 µM and the IC50 [2] was 29.5 µM.
